Measured values from ChEMBL document CHEMBL4308874, “Discovery and optimization of 3,4,5-trimethoxyphenyl substituted triazolylthioacetamides as potent tubulin polymerization inhibitors” (Bioorg Med Chem Lett, 2019).

How the values were obtained:
[1] = tested on: HeLa; assay: Cytotoxicity against human HeLa cells assessed as inhibition of cell growth after 48 hrs by MTT assay; type: functional, cell-based
[2] = tested on: MCF7; assay: Cytotoxicity against human MCF7 cells assessed as inhibition of cell growth after 48 hrs by MTT assay; type: functional, cell-based; conditions: MCF7, 48 h
[3] = tested on: HT-29; assay: Cytotoxicity against human HT-29 cells assessed as inhibition of cell growth after 48 hrs by MTT assay; type: functional, cell-based; conditions: HT-29, 48 h
[4] = tested on: HCT-116; assay: Cytotoxicity against human HCT116 cells assessed as inhibition of cell growth after 48 hrs by MTT assay; type: functional, cell-based; conditions: HCT-116, 48 h
[5] = tested on: HeLa; assay: Cell cycle arrest in human HeLa cells assessed as accumulation at S phase at 0.5 uM after 48 hrs by propidium iodide staining based flow cytometry (reference value: 20.31%); type: functional
[6] = tested on: HEK293; assay: Cytotoxicity against HEK293 cells assessed as inhibition of cell growth after 48 hrs by MTT assay; type: cell-based; conditions: Homo sapiens, HEK293, 48 h
[7] = target: Tubulin (Homo sapiens) (UniProt P68371+Q9H4B7+P0DPH7+P68366+Q13509+Q71U36+P04350+Q3ZCM7+P07437+P68363+Q9BQE3+Q6PEY2+Q13885+Q9BVA1+Q9BUF5); assay: Inhibition of tubulin (unknown origin) polymerization at 10 uM relative to control; type: protein-complex assay
In short: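 Tubulin polymerization inhibition measured with compound at a final concentration of 10 μM, expressed as percent inhibition.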

[8] = tested on: HeLa; assay: Cell cycle arrest in human HeLa cells assessed as accumulation at G2/M phase at 0.5 uM after 48 hrs by propidium iodide staining based flow cytometry (reference value: 12.91%); type: functional
[9] = tested on: HeLa; assay: Cell cycle arrest in human HeLa cells assessed as accumulation at G0/G1 phase at 0.5 uM after 48 hrs by propidium iodide staining based flow cytometry (reference value: 66.77%); type: functional
[10] = tested on: HeLa; assay: Cell cycle arrest in human HeLa cells assessed as accumulation at G2/M phase at 0.25 uM after 48 hrs by propidium iodide staining based flow cytometry (reference value: 12.91%); type: functional
[11] = tested on: HeLa; assay: Cell cycle arrest in human HeLa cells assessed as accumulation at S phase at 0.25 uM after 48 hrs by propidium iodide staining based flow cytometry (reference value: 20.31%); type: functional
[12] = tested on: HeLa; assay: Cell cycle arrest in human HeLa cells assessed as accumulation at G2/M phase after 48 hrs by propidium iodide staining based flow cytometry; type: functional
[13] = tested on: HeLa; assay: Cell cycle arrest in human HeLa cells assessed as accumulation at G0/G1 phase at 0.25 uM after 48 hrs by propidium iodide staining based flow cytometry (reference value: 66.77%); type: functional
[14] = target: Tubulin; assay: Inhibition of tubulin (unknown origin) polymerization; type: protein-complex assay, Homo sapiens

Compound | IC50 [1] | IC50 [2] | IC50 [3] | IC50 [4] | inhibition [7] | other results
COc1ccc(NC(=O)CSc2nnc(-c3cc(OC)c(OC)c(OC)c3)[nH]2)cc1O | > 100 µM | > 100 µM | > 100 µM | > 100 µM |  | 
COc1cc(-c2nnc(SCC(=O)c3ccc(C)cc3)n2-n2cccc2)cc(OC)c1OC | > 100 µM | > 100 µM | > 100 µM | > 100 µM |  | 
CCc1ccc(NC(=O)CSc2nnc(-c3cc(OC)c(OC)c(OC)c3)n2N)cc1 | 0.05 µM | 25.4 µM | 0.84 µM | 71.4 µM | 38% | Activity [5]: 2%; IC50 [6]: > 100 µM; Activity [8]: 54.77%; Activity [9]: 43.23%; Activity [10]: 27.3%; Activity [11]: 25.35%; Activity [12]: Dose-dependent effect; Activity [13]: 47.35%
COc1cc(-c2nnc(SCC(=O)Nc3ccc(C)cc3)n2N)cc(OC)c1OC | 1.61 µM | 26.8 µM | 0.82 µM |  | 55% | IC50 [14]: 5.9 µM
COc1cc(-c2nnc(SCC(=O)Nc3ccc(N(C)C)cc3)n2N)cc(OC)c1OC | 23.8 µM | > 100 µM | 43.1 µM | > 100 µM |  | 
COc1ccc(NC(=O)CSc2nnc(-c3cc(OC)c(OC)c(OC)c3)n2-n2cccc2)cc1 | > 100 µM | > 100 µM | > 100 µM | > 100 µM |  | 
COc1cc(-c2nnc(SCC(=O)NC3CCCCC3)n2N)cc(OC)c1OC | 59.7 µM | 80.6 µM | > 100 µM | > 100 µM |  | 
COc1cc(-c2nnc(SCC(=O)Nc3ccc(C)c(C)c3)n2N)cc(OC)c1OC | 0.88 µM | > 100 µM | 1.21 µM | > 100 µM | 18% | 
COc1cc(-c2nnc(SCC(=O)N(C)c3ccc(C)cc3)n2N)cc(OC)c1OC | 21.3 µM | > 100 µM | > 100 µM | > 100 µM | 21% | 
CCCc1ccc(NC(=O)CSc2nnc(-c3cc(OC)c(OC)c(OC)c3)n2N)cc1 | 18.7 µM | 41.2 µM | 50.8 µM | 41.8 µM | 19% | 
COc1cc(-c2nnc(SCC(=O)Nc3ccc(C)cc3)[nH]2)cc(OC)c1OC | > 100 µM | > 100 µM | > 100 µM | > 100 µM |  | 
COc1cccc(NC(=O)CSc2nnc(-c3cc(OC)c(OC)c(OC)c3)[nH]2)c1 | > 100 µM | > 100 µM | > 100 µM | > 100 µM |  | 
COc1cc(-c2nnc(SCC(=O)Nc3ccc(C(C)C)cc3)n2N)cc(OC)c1OC | 13.7 µM | > 100 µM | > 100 µM | 74.8 µM |  | 
COc1cc(-c2nnc(SCC(=O)Nc3ccc(C)cc3)n2-n2cccc2)cc(OC)c1OC | > 100 µM | > 100 µM | 2.94 µM | 26.6 µM | 17% | 
COc1cc(-c2nnc(SCC(=O)c3ccc(Cl)cc3)n2-n2cccc2)cc(OC)c1OC | > 100 µM | > 100 µM | > 100 µM | > 100 µM |  | 
COc1ccc(/C=C\c2cc(OC)c(OC)c(OC)c2)cc1O [COMBRETASTATIN A4] | 0.007 µM |  | 1.96 µM |  |  | 

Compound | IC50 [1] | IC50 [2] | IC50 [3] | IC50 [4] | inhibition [7] | other results
COc1cc(-c2nnc(SCC(=O)Nc3ccc(C)cc3F)n2N)cc(OC)c1OC | 0.04 µM | > 100 µM | 0.13 µM | > 100 µM |  | IC50 [6]: 61.1 µM
COc1cc(-c2nnc(SCC(=O)Nc3ccc(N4CCCCC4)cc3)n2N)cc(OC)c1OC | 54.9 µM | > 100 µM | 75.3 µM | > 100 µM |  | 
COc1cc(-c2nnc(SCC(=O)Nc3c(C)cc(C)cc3C)n2N)cc(OC)c1OC | 82.8 µM | > 100 µM | > 100 µM | > 100 µM |  | 
COc1ccc(NC(=O)CSc2nnc(-c3cc(OC)c(OC)c(OC)c3)[nH]2)cc1 | > 100 µM | > 100 µM | > 100 µM | > 100 µM |  | 
COc1ccc(NC(=O)CSc2nnc(-c3cc(OC)c(OC)c(OC)c3)n2-n2cccc2)cc1OC | > 100 µM | > 100 µM | > 100 µM | > 100 µM |  | 
CCc1ccc(NC(=O)CSc2nnc(-c3cc(OC)c(OC)c(OC)c3)[nH]2)cc1 | 33.9 µM | > 100 µM | > 100 µM | > 100 µM | 11% | 
CCCc1ccc(NC(=O)CSc2nnc(-c3cc(OC)c(OC)c(OC)c3)[nH]2)cc1 | > 100 µM | > 100 µM | > 100 µM | > 100 µM |  | 
COc1cc(-c2nnc(SCC(=O)Nc3ccc(C(C)(C)C)cc3)n2N)cc(OC)c1OC | 49.6 µM | > 100 µM | > 100 µM | > 100 µM |  | 
COc1cc(-c2nnc(SCC(=O)Nc3cccc(C)c3)n2N)cc(OC)c1OC | 2.96 µM | 47.1 µM | 4.87 µM | > 100 µM | 25% | 
COc1cccc(NC(=O)CSc2nnc(-c3cc(OC)c(OC)c(OC)c3)n2N)c1 |  | 52.6 µM | 3.15 µM |  |  | 
COc1ccccc1NC(=O)CSc1nnc(-c2cc(OC)c(OC)c(OC)c2)n1N | 0.16 µM | > 100 µM | 0.13 µM | 82.9 µM | 25% | IC50 [6]: > 100 µM
COc1ccc(NC(=O)CSc2nnc(-c3cc(OC)c(OC)c(OC)c3)n2N)cc1OC | 54.2 µM | > 100 µM | > 100 µM | > 100 µM |  | 
COc1ccc(NC(=O)CSc2nnc(-c3cc(OC)c(OC)c(OC)c3)n2N)cc1 | 2.96 µM | > 100 µM | 15.2 µM | 61.1 µM | 24% | 
COc1cc(-c2nnc(SCC(=O)Oc3ccc(C)cc3)n2N)cc(OC)c1OC | > 100 µM | > 100 µM | > 100 µM | > 100 µM |  | 
COc1ccc(NC(=O)CSc2nnc(-c3cc(OC)c(OC)c(OC)c3)n2N)cc1O | 34.8 µM | > 100 µM | > 100 µM | > 100 µM |  | 
